Converted amounts (≈) assume the structure as drawn. The source made the active and inactive calls. The calls are words filed in the database; no cut-off is given here.
Experiments:
[1] = system: Mus musculus; experiment: Effect of compound on Poliovirus induced paralysis and death in mice when administered orally with 31 mg/kg.; format: functional; details: route oral
In short: (§1)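 ICR Buckberg mice (18–21 g) were infected intracerebrally with polio-2 (MEF strain). Compound was given orally bid at 31–250 mg/kg: 1 h before infection, 2 h after, then twice daily for 13 days. Placebo and nonmedicated groups served as controls, with 30 mice per group. Flaccid paralysis and death were scored and survivors counted when the test ended on day 20.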

[2] = system: Mus musculus; experiment: Effect of compound on number of survivors per 30 mice at dose 63 mg/kg; format: functional; in short: as §1
[3] = system: Mus musculus; experiment: Effect of compound on number of survivors per 30 mice at dose 250 mg/kg; format: functional; in short: as §1
[4] = system: Enterovirus; experiment: Effect on plaque production by Human Rhinovirus serotype 1A (seven most common serotypes); format: functional
In short: (§2)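 HeLa (Ohio) monolayers (day-old, 90%) were infected at about 80 pfu/well and adsorbed at least 1 h at 33 °C in 2% CO2. After 3 days at 33 °C they were fixed with formaldehyde and stained with crystal violet. MIC was the concentration giving 50% fewer plaques.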

[5] = system: Mus musculus; experiment: Effect of compound on Poliovirus induced paralysis and death in mice when administered orally with placebo mg/kg.; format: functional; in short: as §1
[6] = system: Enterovirus; experiment: Effect on plaque production by Human Rhinovirus serotype 4 (seven most common serotypes); NA=Not active; format: functional, organism-based; in short: as §2
[7] = system: Poliovirus 2; experiment: Minimum inhibitory concentration of compound in vitro against poliovirus-2; format: functional; details: Enterovirus C
In short: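 Plaque-reduction assay on day-old HeLa (Ohio) monolayers at 90% confluence, infected with polio-2 at ca. 80 pfu/well. Adsorption was at least 1 h at 37 °C in 2% CO2. Cells were then overlaid in duplicate with drug in M-199/calf serum/agarose (Me2SO stock at 10 mg/mL, twofold dilutions) and held 3 days. Plaques were fixed with formaldehyde, stained with crystal violet and counted. MIC is the concentration giving 50% plaque reduction.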

[8] = system: rhinovirus A2; experiment: Minimum inhibitory concentration of compound in vitro against rhinovirus-2; format: functional, rhinovirus type-2; details: Rhinovirus A; in short: as §2
[9] = system: Enterovirus; experiment: Effect on plaque production by Human Rhinovirus serotype 72; NA=Not active; format: functional, organism-based; in short: as §2
[10] = system: Mus musculus; experiment: Effect of compound on Poliovirus induced paralysis and death in mice when administered orally with dose 63 mg/kg.; format: functional; details: route oral; in short: as §1
[11] = Maximum testable level of compound was evaluated; format: functional
In short: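 In the HeLa (Ohio) plaque-overlay system, Me2SO-solubilized compound was twofold serially diluted into the agarose overlay. Uninfected cell controls were run alongside and cells were stained with crystal violet after 3 days. The maximum testable level was taken as the concentration below which no cytotoxic effects were seen.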

[12] = system: Mus musculus; experiment: Effect of compound on Poliovirus induced paralysis and death in mice when administered orally with nonmed mg/kg.; format: functional; in short: as §1
[13] = system: Mus musculus; experiment: Effect of compound on Poliovirus induced paralysis and death in mice when administered orally with dose 125 mg/kg.; format: functional; details: route oral; in short: as §1
[14] = system: Enterovirus; experiment: Effect on plaque production by Human Rhinovirus serotype 33; format: functional; in short: as §2
[15] = system: Enterovirus; experiment: Effect on plaque production by Human Rhinovirus serotype 22; format: functional; in short: as §2
[16] = system: Enterovirus; experiment: Effect on plaque production by Human Rhinovirus serotype 39; format: functional; in short: as §2
[17] = system: Poliovirus 3; experiment: Minimum inhibitory concentration of compound in vitro against poliovirus-3; format: functional; details: Enterovirus C
[18] = system: Mus musculus; experiment: Effect of compound on number of survivors per 30 mice at dose 125 mg/kg; format: functional; in short: as §1
[19] = system: Enterovirus; experiment: Effect on plaque production by Human Rhinovirus serotype 31 (seven most common serotypes); format: functional; in short: as §2
[20] = system: Enterovirus; experiment: Effect on plaque production by Human Rhinovirus serotype 21; format: functional; in short: as §2
[21] = system: Echovirus E11; experiment: Minimum inhibitory concentration of compound in vitro against echovirus-11; format: functional; details: Enterovirus B
In short: (§3)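 Plaque reduction on day-old HeLa (Ohio) monolayers, about 80 pfu/well. Drug was serially diluted twofold from a 10 mg/mL Me2SO stock into an M-199/10% calf serum/agarose overlay, applied in duplicate after virus adsorption. Plaques were counted after 3 days in 2% CO2, following formaldehyde fixation and crystal violet staining. MIC was the concentration producing 50% plaque reduction.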

[22] = system: Enterovirus; experiment: Effect on plaque production by Human Rhinovirus serotype 29 (seven most common serotypes); format: functional; in short: as §2
[23] = system: Enterovirus; experiment: Effect on plaque production by Human Rhinovirus serotype 3; format: functional; in short: as §2
[24] = system: Mus musculus; experiment: Effect of compound on number of survivors per 30 mice at nonmed mg/kg; format: functional; in short: as §1
[25] = system: Enterovirus; experiment: Effect on plaque production by Human Rhinovirus serotype 16; format: functional; in short: as §2
[26] = system: Enterovirus; experiment: Effect on plaque production by Human Rhinovirus serotype 89; format: functional; in short: as §2
[27] = system: Enterovirus; experiment: Effect on plaque production by Human Rhinovirus serotype 2; format: functional; in short: as §2
[28] = system: Enterovirus; experiment: Effect on plaque production by Human Rhinovirus serotype 86; format: functional; in short: as §2
[29] = system: Mus musculus; experiment: Effect of compound on Poliovirus induced paralysis and death in mice when administered orally with dose 250 mg/kg.; format: functional; details: route oral; in short: as §1
[30] = system: Enterovirus; experiment: Effect on plaque production by Human Rhinovirus serotype 5; format: functional; in short: as §2
[31] = system: Enterovirus; experiment: Effect on plaque production by Human Rhinovirus serotype 41; NA=Not active; format: functional, organism-based; in short: as §2
[32] = system: Mus musculus; experiment: Effect of compound on number of survivors per 30 mice at dose 31 mg/kg; format: functional; in short: as §1
[33] = system: Enterovirus; experiment: Effect on plaque production by Human Rhinovirus serotype 15 (seven most common serotypes); format: functional; in short: as §2
[34] = system: Enterovirus; experiment: Effect on plaque production by Human Rhinovirus serotype 61; format: functional; in short: as §2
[35] = system: Echovirus E9; experiment: Minimum inhibitory concentration of compound in vitro against echovirus-9; format: functional; details: Enterovirus B; in short: as §3
[36] = system: Poliovirus 2; experiment: In vitro anti-picornavirus activity against Poliovirus type-2.; format: functional; details: Enterovirus C
[37] = system: Enterovirus; experiment: Effect on plaque production by Human Rhinovirus serotype 36; format: functional; in short: as §2
[38] = system: Enterovirus; experiment: Effect on plaque production by Human Rhinovirus serotype 75; format: functional; in short: as §2
[39] = system: Enterovirus; experiment: Effect on plaque production by Human Rhinovirus serotype 50; format: functional; in short: as §2
[40] = system: Enterovirus; experiment: Effect on plaque production by Human Rhinovirus serotype 13; format: functional; in short: as §2
[41] = system: Enterovirus; experiment: Effect on plaque production by Human Rhinovirus serotype 29; format: functional; in short: as §2
[42] = system: Enterovirus; experiment: Effect on plaque production by Human Rhinovirus serotype 18; format: functional; in short: as §2
[43] = system: Enterovirus; experiment: Effect on plaque production by Human Rhinovirus serotype 49; format: functional; in short: as §2
[44] = system: Enterovirus; experiment: Effect on plaque production by Human Rhinovirus serotype 14; format: functional; in short: as §2
[45] = system: rhinovirus A2; experiment: In vitro anti-picornavirus activity against Rhinovirus type-2.; format: functional; details: Rhinovirus A
In short: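 HeLa (Ohio) monolayers (day-old, 90%) were infected at about 80 pfu/well and adsorbed at least 1 h at 33 °C in 2% CO2. After 3 days at 33 °C they were fixed with formaldehyde and stained with crystal violet.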

[46] = system: Mus musculus; experiment: Effect of compound on number of survivors per 30 mice at placebo mg/kg; format: functional; in short: as §1
[47] = system: Enterovirus; experiment: Effect on plaque production by Human Rhinovirus serotype 1B (seven most common serotypes); format: functional; in short: as §2

COc1ccc(OCCCCCCCc2cc(C)no2)c(Cl)c1
survival at 31 mg/kg [1]: 53% | Survivors [2]: 20 | Survivors [3]: 28 | MIC [4]: 0.29 µg/mL (≈ 0.858 µM) | Survival [5]: 22% | MIC [6]: inactive | MIC [7]: 0.05 µg/mL (≈ 0.148 µM) | MIC [8]: 0.04 µg/mL (≈ 0.118 µM) | MIC [9]: inactive | survival at 63 mg/kg [10]: 67% | MTL [11]: 12.5 µg/mL | Survival [12]: 22% | survival at 125 mg/kg [13]: 73% | MIC [14]: 0.05 µg/mL (≈ 0.148 µM) | MIC [15]: 0.1 µg/mL (≈ 0.296 µM) | MIC [16]: 0.07 µg/mL (≈ 0.207 µM) | MIC [17]: 0.08 µg/mL (≈ 0.237 µM) | Survivors [18]: 22 | MIC [19]: 0.53 µg/mL (≈ 1.57 µM) | MIC [20]: 0.01 µg/mL (≈ 0.0296 µM) | MIC [21]: 0.04 µg/mL (≈ 0.118 µM) | MIC [22]: 0.33 µg/mL (≈ 0.977 µM) | MIC [23]: 0.5 µg/mL (≈ 1.48 µM) | Survivors [24]: 7 | MIC [25]: 0.04 µg/mL (≈ 0.118 µM) | MIC [26]: 0.03 µg/mL (≈ 0.0888 µM) | MIC [27]: 0.04 µg/mL (≈ 0.118 µM) | MIC [28]: 0.25 µg/mL (≈ 0.74 µM) | survival at 250 mg/kg [29]: 93% | MIC [30]: 5.8 µg/mL (≈ 17.2 µM) | MIC [31]: inactive | Survivors [32]: 16 | MIC [33]: 0.44 µg/mL (≈ 1.3 µM) | MIC [34]: 0.09 µg/mL (≈ 0.266 µM) | MIC [35]: 0.15 µg/mL (≈ 0.444 µM) | MIC [36]: 0.05 µg/mL (≈ 0.148 µM) | MIC [37]: 0.04 µg/mL (≈ 0.118 µM) | MIC [38]: 4.1 µg/mL (≈ 12.1 µM) | MIC [39]: 0.13 µg/mL (≈ 0.385 µM) | MIC [40]: 1.9 µg/mL (≈ 5.62 µM) | MIC [41]: 3.1 µg/mL (≈ 9.18 µM) | MIC [42]: 1.5 µg/mL (≈ 4.44 µM) | MIC [43]: 0.26 µg/mL (≈ 0.77 µM) | MIC [44]: 1.35 µg/mL (≈ 4 µM) | MIC [45]: 0.04 µg/mL (≈ 0.118 µM) | Survivors [46]: 7 | MIC [47]: 0.37 µg/mL (≈ 1.1 µM)

Source: ChEMBL document CHEMBL1123011, “Isoxazoles with antipicornavirus activity” (1985)
